This note sets out measurements from ChEMBL document CHEMBL2390931, “Synthesis and antifungal activity of some s-mercaptotriazolobenzothiazolyl amino acid derivatives” (2013).

Molecules are shown by their SMILES. Converted amounts (≈) assume the structure as drawn. The source made the active and inactive calls. Some results are limits rather than exact numbers.

What all share (assay type): functional
The subject of experiment [1] is Candida albicans. Kind of experiment: Antifungal activity against Candida albicans up to 24 hrs. In outline: (§1)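 MFC in tubes of standardized spore suspension (10⁴ CFU/mL) of clinical isolates, each dosed with compound at increasing concentrations starting from the MIC. Controls: solvent at its highest level, and fluconazole. CFU counted and viability checked at intervals over 0–24 h. MFC is the lowest concentration killing about 99% of viable CFU.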

For experiment [2], the system named is Candida albicans. The experiment can be described thus: Antifungal activity against Candida albicans at 1000 ppm. Particulars: read-out: DIZ. In outline:
(§2)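 Agar well diffusion against clinical isolates (A. flavus mold; C. albicans yeast); standardized spore suspension 10⁴ CFU/mL. Compounds dissolved in DMSO as a parent stock, diluted to test levels (100, 300, 500, 1000 ppm).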

Experiment [3] relates to Aspergillus flavus. The experiment can be described thus: Antifungal activity against Aspergillus flavus at 100 ppm. In outline:
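Clinical isolate of A. flavus (mold) tested by agar diffusion, well technique, using a standardized spore suspension of 10⁴ CFU/mL. Compounds were dissolved in dimethylsulphoxide and diluted from a parent stock.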

Experiment [4] relates to Candida albicans. The experiment can be described thus: Antifungal activity against Candida albicans at 500 ppm. The following applies: for zone of inhibition at 500 ppm: read-out: DIZ. The procedure, abridged: as §2
Experiment [5] has as its system Aspergillus flavus. Kind of experiment: Antifungal activity against Aspergillus flavus up to 24 hrs. In outline:
as §1

In experiment [6] the test system is Candida albicans. Kind of experiment: Antifungal activity against Candida albicans by agar diffusion technique. In outline: (§3)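 Clinical isolates (A. flavus mold; C. albicans yeast), spore suspension standardized at 10⁴ CFU/mL. DMSO stocks diluted to a concentration series. Approximate MIC by agar diffusion (well technique), taken as the concentration giving minimal inhibition around the well.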
(Agar diffusion results depend on both activity and mobility in agar.)

In experiment [7] the test system is Aspergillus flavus. Kind of experiment: Antifungal activity against Aspergillus flavus at 500 ppm. Particulars: for zone of inhibition at 500 ppm: read-out: DIZ. The procedure, abridged: as §2
The subject of experiment [8] is Aspergillus flavus. The experiment can be described thus: Antifungal activity against Aspergillus flavus at 300 ppm. The following applies: for zone of inhibition at 300 ppm: read-out: DIZ. In outline:
as §2

Experiment [9] relates to Aspergillus flavus. Kind of experiment: Antifungal activity against Aspergillus flavus by agar diffusion technique. The procedure, abridged:
as §3

The subject of experiment [10] is Aspergillus flavus. Kind of experiment: Antifungal activity against Aspergillus flavus at 1000 ppm. The following applies: for zone of inhibition at 1000 ppm: read-out: DIZ. In outline:
as §2

Experiment [11] has as its system Candida albicans. Kind of experiment: Antifungal activity against Candida albicans at 100 ppm. Particulars: for zone of inhibition at 100 ppm: read-out: DIZ. The procedure, abridged:
as §2

In experiment [12] the test system is Candida albicans. Kind of experiment: Antifungal activity against Candida albicans at 300 ppm. The following applies: for zone of inhibition at 300 ppm: read-out: DIZ. The procedure, abridged:
as §2

A word on the MFC: it is the smallest concentration meeting the test's criterion for killing the fungus. The term MIC denotes the least concentration at which growth counts as inhibited. Consider `COC(=O)CCn1nc2sc3ccccc3n2c1=S`, for which the MFC result in [1] and in [5] was “inactive” in each case. Also, the zone of inhibition at 1000 ppm in experiment [2] is > 16 mm; in experiment [10], < 10 mm. Moreover, the “diameter of the inhibition zone (DIZ)” value in [3], in [7], in experiment [8] and in experiment [11] was “inactive” throughout. In addition, the zone of inhibition at 500 ppm in experiment [4] is < 10 mm. Besides, the minimum inhibitory concentration (MIC) in experiment [6] is 300 µg/mL (≈ 1020 µM); in [9], 1000 µg/mL (≈ 3410 µM). In [12], the zone of inhibition at 300 ppm was < 10 mm.

In the case of `CCOC(=O)CSc1nnc2sc3ccccc3n12`, the MFC result in experiment [1] and in [5] was “inactive” throughout. The zone of inhibition at 1000 ppm in experiment [2] is 10 mm. For the same molecule, the “diameter of the inhibition zone (DIZ)” value in experiment [3], in [7], in experiment [8], in [10], in experiment [11] and in experiment [12] was “inactive” each time. Further, the zone of inhibition at 500 ppm in [4] is < 10 mm. For the same molecule, the minimal inhibitory concentration (MIC) in experiment [6] was found to be 500 µg/mL (≈ 1700 µM). The MIC result in experiment [9] was “inactive”.

`NNC(=O)CCn1nc2sc3ccccc3n2c1=S`: the MFC entry in experiment [1] and in [5] was “inactive” throughout. The zone of inhibition at 1000 ppm in [2] was < 10 mm. The “diameter of the inhibition zone (DIZ)” value in experiment [3], in [4], in [7], in [8], in [10] and in experiment [11] was “inactive” throughout. The “diameter of the inhibition zone (DIZ)” value in [12] is “inactive”. This molecule also returned an MIC in [6] of 1000 µg/mL (≈ 3410 µM). In addition, in [9], the MIC entry is “inactive”.

As to `COC(=O)[C@H](CC(C)C)NC(=O)CSc1nnc2sc3ccccc3n12`, the MFC result in experiment [1] and in experiment [5] was “inactive” in each case. The zone of inhibition at 1000 ppm in experiment [2] was 10 mm. Moreover, the “diameter of the inhibition zone (DIZ)” value in experiment [3], in [7], in [8], in experiment [10], in experiment [11] and in [12] was “inactive” each time. Further, the zone of inhibition at 500 ppm in experiment [4] is < 10 mm. For the same molecule, in experiment [6], the minimum inhibitory concentration (MIC) amounted to 500 µg/mL (≈ 1270 µM). In experiment [9], the MIC result was “inactive”.

In the case of `Sc1nnc2sc3ccccc3n12`, the minimal fungicidal concentration (MFC) in [1] and in experiment [5] was 500 µg/mL (≈ 2410 µM) throughout. The zone of inhibition at 1000 ppm in [2] and in experiment [10] was > 16 mm throughout. In addition, in [3], the “diameter of the inhibition zone (DIZ)” value was “inactive”. Further, the zone of inhibition at 500 ppm in experiment [4] is > 16 mm; in [7], 10 mm. Besides, the figures for the MIC in [6] and in [9] were 100 µg/mL (≈ 482 µM) and 300 µg/mL (≈ 1450 µM), respectively. Further, the zone of inhibition at 300 ppm in experiment [8] is < 10 mm; in experiment [12] it was 10 mm. Further, the zone of inhibition at 100 ppm in [11] was < 10 mm.

As for `COC(=O)C(NC(=O)CSc1nnc2sc3ccccc3n12)C(C)O` (racemic), the MFC entry in [1] and in experiment [5] was “inactive” in each case. The zone of inhibition at 1000 ppm in experiment [2] and in experiment [10] was 10 mm throughout. The “diameter of the inhibition zone (DIZ)” value in [3], in experiment [7], in experiment [8], in experiment [11] and in [12] was “inactive” in each case. Besides, the zone of inhibition at 500 ppm in experiment [4] is < 10 mm. Further, the MIC in experiment [6] worked out at 500 µg/mL (≈ 1310 µM); in experiment [9], 1000 µg/mL (≈ 2630 µM).

In turn, `O=C(CCn1nc2sc3ccccc3n2c1=S)N(C(=O)NC1CCCCC1)C1CCCCC1` yielded an MFC in [1] of 500 µg/mL (≈ 1030 µM). Also, the zone of inhibition at 1000 ppm in experiment [2] and in experiment [10] was > 16 mm each time. Further, the “diameter of the inhibition zone (DIZ)” value in experiment [3] is “inactive”. Moreover, the zone of inhibition at 500 ppm was > 16 mm in [4] and 10 mm in experiment [7]. In [5], the MFC entry is “inactive”. In addition, the figures for the MIC in [6] and in experiment [9] were 100 µg/mL (≈ 206 µM) and 300 µg/mL (≈ 618 µM), respectively. In addition, the zone of inhibition at 300 ppm was < 10 mm in [8] and 10 mm in experiment [12]. Further, the zone of inhibition at 100 ppm in [11] was < 10 mm.

On to `NNC(=O)CSc1nnc2sc3ccccc3n12`, for which the MFC in experiment [1] amounted to 500 µg/mL (≈ 1790 µM). The zone of inhibition at 1000 ppm in experiment [2] is > 16 mm. Moreover, the “diameter of the inhibition zone (DIZ)” value in experiment [3], in [7], in experiment [8] and in experiment [10] was “inactive” each time. In addition, the zone of inhibition at 500 ppm in [4] was found to be 10 mm. The MFC result in [5] was “inactive”. In addition, the minimal inhibitory concentration (MIC) in [6] was 100 µg/mL (≈ 358 µM). Also, the MIC entry in experiment [9] is “inactive”. The zone of inhibition at 100 ppm in experiment [11] was < 10 mm. In experiment [12], the zone of inhibition at 300 ppm was < 10 mm.

`COC(=O)[C@H](CCSC)NC(=O)CCSc1nnc2sc3ccccc3n12`: the MFC entry in experiment [1] and in experiment [5] was “inactive” each time. Further, the values for the zone of inhibition at 1000 ppm in experiment [2] and in experiment [10] were 10 mm and < 10 mm, respectively. The “diameter of the inhibition zone (DIZ)” value in [3], in [7], in experiment [8], in experiment [11] and in experiment [12] was “inactive” in each case. The zone of inhibition at 500 ppm in [4] is < 10 mm. The minimal inhibitory concentration (MIC) in experiment [6] is 500 µg/mL (≈ 1180 µM); in experiment [9] it was 1000 µg/mL (≈ 2360 µM).

In the case of `O=C(CSc1nnc2sc3ccccc3n12)N(C(=O)NC1CCCCC1)C1CCCCC1`, the MFC entry in experiment [1] is “inactive”. Also, the zone of inhibition at 1000 ppm in experiment [2] and in experiment [10] was > 16 mm each time. Besides, the “diameter of the inhibition zone (DIZ)” value in experiment [3] was “inactive”. Moreover, the zone of inhibition at 500 ppm in experiment [4] and in [7] was 10 mm throughout. Moreover, the minimum fungicidal concentration (MFC) in experiment [5] was found to be 500 µg/mL (≈ 1060 µM). Also, the MIC is 100 µg/mL (≈ 212 µM) in [6] and 300 µg/mL (≈ 636 µM) in [9]. The zone of inhibition at 300 ppm in [8] and in experiment [12] was < 10 mm in each case. Further, the zone of inhibition at 100 ppm in experiment [11] is < 10 mm.

`Sc1nc2ccccc2s1` [2-MERCAPTOBENZOTHIAZOLE] showed a minimal fungicidal concentration (MFC) in [1] of 500 µg/mL (≈ 2990 µM). Also, the zone of inhibition at 1000 ppm in experiment [2] is > 16 mm; in experiment [10] it was 10 mm. The “diameter of the inhibition zone (DIZ)” value in [3] and in [8] was “inactive” each time. The zone of inhibition at 500 ppm is 10 mm in experiment [4] and < 10 mm in [7]. In addition, the MFC entry in experiment [5] is “inactive”. In addition, the MIC in experiment [6] was determined as 100 µg/mL (≈ 598 µM); in experiment [9] it was 500 µg/mL (≈ 2990 µM). In [11], the zone of inhibition at 100 ppm is < 10 mm. Also, the zone of inhibition at 300 ppm in experiment [12] is < 10 mm.

Take `O=C(O)CCn1nc2sc3ccccc3n2c1=S`: the MFC entry in experiment [1] and in experiment [5] was “inactive” throughout. In addition, the figures for the zone of inhibition at 1000 ppm in [2] and in [10] were > 16 mm and 10 mm, respectively. The “diameter of the inhibition zone (DIZ)” value in experiment [3], in experiment [8] and in experiment [11] was “inactive” in each case. The zone of inhibition at 500 ppm in [4] is 10 mm; in experiment [7], < 10 mm. For the same molecule, the MIC in experiment [6] came to 300 µg/mL (≈ 1070 µM); in [9] it was 500 µg/mL (≈ 1790 µM). In [12], the zone of inhibition at 300 ppm is < 10 mm.

In the case of `COC(=O)CCNC(=O)CSc1nnc2sc3ccccc3n12`, the MFC entry in experiment [1] and in experiment [5] was “inactive” in each case. The zone of inhibition at 1000 ppm in experiment [2] and in [10] was < 10 mm each time. Further, the “diameter of the inhibition zone (DIZ)” value in experiment [3], in experiment [4], in [7], in experiment [8], in [11] and in experiment [12] was “inactive” in each case. For the same molecule, the minimum inhibitory concentration (MIC) in [6] worked out at 1000 µg/mL (≈ 2850 µM). For the same molecule, in experiment [9], the MIC entry is “inactive”.

For the molecule `O=C(O)CCSc1nnc2sc3ccccc3n12`, the MFC entry in experiment [1] and in experiment [5] was “inactive” in each case. For the same molecule, the zone of inhibition at 1000 ppm was > 16 mm in experiment [2] and 10 mm in [10]. For the same molecule, the “diameter of the inhibition zone (DIZ)” value in experiment [3], in [8] and in [11] was “inactive” each time. Further, the zone of inhibition at 500 ppm is 10 mm in experiment [4] and < 10 mm in experiment [7]. For the same molecule, the values for the MIC in experiment [6] and in [9] were 300 µg/mL (≈ 1070 µM) and 500 µg/mL (≈ 1790 µM), respectively. Further, in experiment [12], the zone of inhibition at 300 ppm was < 10 mm.
